In ChEMBL document CHEMBL4396869, “Design and Synthesis of Selective Phosphodiesterase 4D (PDE4D) Allosteric Inhibitors for the Treatment of Fragile X Syndrome and Other Brain Disorders” (J Med Chem, 2019):
Calls of active or inactive are those of the source. No cut-off for these calls is given here.

Assays:
[1] = Permeability across apical to basal side in MDCK-MDR1 cells; format: ADME, cell-based, Canis lupus familiaris; conditions: dog
Summary of the method: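 Cellular permeability in MDCK-MDR1 cells, apical-to-basal and basal-to-apical, run by a contract lab using standard protocols. Efflux ratio taken as B-A/A-B.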

[2] = target: T1, 3',5'-cyclic-AMP phosphodiesterase 4B (Homo sapiens, UniProt Q07343); assay: Inhibition of recombinant human N-terminal GST-tagged PDE4B3 (2 to 721 residues) expressed in baculovirus infected Sf9 cells using FAM-cAMP as substrate incubated for 60 mins by fluorescence assay; conditions: sf9, 1 h
[3] = target: T2, 3',5'-cyclic-AMP phosphodiesterase 4D (Homo sapiens, UniProt Q08499); assay: Inhibition of recombinant human N-terminal GST-tagged PDE4D2 (2 to 507 residues) expressed in baculovirus infected Sf9 cells using FAM-cAMP as substrate incubated for 60 mins by fluorescence assay; conditions: sf9, 1 h
[4] = Protein binding in mouse plasma; format: ADME, cell-free; conditions: read-out: PPB
[5] = target: T2, 3',5'-cyclic-AMP phosphodiesterase 4D; assay: Inhibition of recombinant human full length N-terminal GST-tagged PDE4D3 expressed in baculovirus infected Sf9 cells using FAM-cAMP as substrate incubated for 60 mins by fluorescence assay; conditions: sf9, 1 h
[6] = (§1) Inhibition of recombinant human His6-tagged PDE4D7 UCR1 S129D mutant expressed in baculovirus infected Sf9 insect cells using cAMP as substrate preincubated for 5 to 10 mins followed by substrate addition and measured for 10 mins by yeast myokinase/pyruvate kinase/lactate dehydrogenase-coupled fluorescence assay relative to control
[7] = Cmax in ICR mouse at 30 mg/kg, po; conditions: in vivo
[8] = Protein binding in rat plasma; format: ADME, cell-free; conditions: read-out: PPB
[9] = target: Dual specificity calcium/calmodulin-dependent 3',5'-cyclic nucleotide phosphodiesterase 1C (Homo sapiens, UniProt Q14123); assay: Inhibition of recombinant human N-terminal GST-tagged PDE1C (2 to 634 residues) expressed in baculovirus infected Sf9 insect cells using FAM-cAMP as substrate measured after 1 hr by fluorescence assay; conditions: sf9, 1 h
[10] = Inhibition of recombinant human N-terminal GST-tagged PDE4D7 (2 to 748 residues) expressed in baculovirus infected Sf9 cells using FAM-cAMP as substrate incubated for 60 mins by fluorescence assay; conditions: sf9, 1 h
[11] = Protein binding in human plasma; format: ADME, cell-free; conditions: read-out: PPB
Cytochrome P450 2C9 = Cytochrome P450 2C9 (Homo sapiens, UniProt P11712); assay: Inhibition of CYP2C9 (unknown origin) by fluorescence-based assay; format: ADME
Summary of the method: (§2)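 CYP inhibition run with a fluorescent substrate by a contract laboratory under standard protocols; IC50 reported.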

[12] = Vascular toxicity in rat measured for 28 days; conditions: in vivo, 672 h
Cynomolgus monkey = assay: Induction of emesis in cynomolgus monkey up to 50 mg/kg, po; format: organism-based, Macaca fascicularis; conditions: in vivo
[13] = Protein binding in dog plasma; format: ADME, cell-free, Canis lupus familiaris; conditions: read-out: PPB
[14] = Oral bioavailability in dog; format: ADME, organism-based, Canis lupus familiaris; conditions: in vivo
[15] = target: Dual specificity calcium/calmodulin-dependent 3',5'-cyclic nucleotide phosphodiesterase 1A (Homo sapiens, UniProt P54750); assay: Inhibition of recombinant human full length N-terminal GST-tagged PDE1A5 expressed in baculovirus infected Sf9 insect cells using FAM-cAMP as substrate measured after 1 hr by fluorescence assay; conditions: sf9, 1 h
[16] = Vascular toxicity in rat during 28 days study by microscopic analysis; conditions: in vivo, 672 h
[17] = target: T3, 3',5'-cyclic-AMP phosphodiesterase 4A (Homo sapiens, UniProt P27815); assay: Inhibition of recombinant N-terminal GST-tagged human PDE4A10 (2 to 825 residues) expressed in baculovirus infected Sf9 cells using FAM-cAMP as substrate incubated for 60 mins by fluorescence assay; conditions: sf9, 1 h
[18] = Oral bioavailability in rat; format: ADME, organism-based; conditions: in vivo
[19] = target: T1, 3',5'-cyclic-AMP phosphodiesterase 4B; assay: Inhibition of recombinant N-terminal GST-tagged/C-terminal His-tagged full length human PDE4B2 expressed in baculovirus infected Sf9 cells using FAM-cAMP as substrate incubated for 60 mins by fluorescence assay; conditions: sf9, 1 h
[20] = Cmax in ICR mouse at 0.3 mg/kg, po; format: ADME, organism-based; set-up: dose 0.3 mg/kg, route oral; conditions: in vivo
[21] = Vascular toxicity in dog during 90 days study by microscopic analysis; set-up: species or system Canis lupus familiaris; conditions: in vivo, 2160 h
[22] = target: T3, 3',5'-cyclic-AMP phosphodiesterase 4A; assay: Inhibition of recombinant N-terminal GST tagged human PDE4A4B (2 to end residues) expressed in Sf9 cells using FAM-cAMP as substrate incubated for 60 mins by fluorescence assay; conditions: sf9, 1 h
[23] = Stability in human liver microsomes assessed as parent compound remaining at 1 uM measured after 30 mins by LC-MS/MS analysis; format: ADME, Microsome; conditions: read-out: Stability
Summary of the method: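 Liver microsome stability run by a contract lab using standard protocols. Parent compound remaining measured after 30 min incubation.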

[24] = as §1, with “PDE4D UCR2 deletion” for “PDE4D7 UCR1 S129D”, “mutant catalytic domain” for “mutant”
[25] = as §1, with “PDE4D3” for “PDE4D7”, “S54D” for “S129D”
[26] = as §1, with “10 mins in presence of BSA by yeast” for “10 mins by yeast”, “fluorescence assay” for “fluorescence assay relative to control”
[27] = target: cAMP and cAMP-inhibited cGMP 3',5'-cyclic phosphodiesterase 10A (Homo sapiens, UniProt Q9Y233); assay: Inhibition of recombinant human N-terminal GST-tagged PDE10A1 (2 to 789 residues) expressed in baculovirus infected Sf9 cells using FAM-cAMP as substrate incubated for 60 mins by fluorescence assay; conditions: sf9, 1 h
Cytochrome P450 3A4 = Cytochrome P450 3A4 (Homo sapiens, UniProt P08684); assay: Inhibition of CYP3A4 (unknown origin) by fluorescence-based assay; format: ADME; summary of the method: as §2
[28] = Vascular toxicity in dog measured for 90 days; set-up: species or system Canis lupus familiaris; conditions: in vivo, 2160 h
Cytochrome P450 2D6 = Cytochrome P450 2D6 (Homo sapiens, UniProt P10635); assay: Inhibition of CYP2D6 (unknown origin) by fluorescence-based assay; format: ADME; summary of the method: as §2
[29] = Toxicity in rat assessed as inappetence at 100 mg/kg, po; format: organism-based; conditions: in vivo
Cytochrome P450 2C19 = Cytochrome P450 2C19 (Homo sapiens, UniProt P33261); assay: Inhibition of […] (unknown origin) by fluorescence-based assay; format: ADME; summary of the method: as §2
[30] = target: cGMP-inhibited 3',5'-cyclic phosphodiesterase 3B (Homo sapiens, UniProt Q13370); assay: Inhibition of recombinant N-terminal GST-tagged human PDE3B (592-end residues) expressed in baculovirus infected Sf9 cells using FAM-cAMP as substrate incubated for 60 mins by fluorescence assay; conditions: sf9, 1 h
Mustela putorius furo = assay: Induction of emesis in ferret up to 30 mg/kg, po; format: organism-based; conditions: in vivo
[31] = Aqueous kinetic solubility of the compound in pH 7.4 PBS buffer at 100 uM measured after 1 hr; format: physicochemical; conditions: pH 7.4, 1 h
[32] = Toxicity in dog assessed as emesis at 100 mg/kg, po; format: organism-based, Canis lupus familiaris; conditions: in vivo
[33] = Cardiovascular toxicity in dog at 100 mg/kg, po; format: organism-based, Canis lupus familiaris; conditions: in vivo
[34] = target: cGMP-inhibited 3',5'-cyclic phosphodiesterase 3A (Homo sapiens, UniProt Q14432); assay: Inhibition of recombinant human N-terminal His/GST-tagged PDE3A (669 to 1141 residues) expressed in baculovirus infected Sf9 insect cells using cAMP as substrate
[35] = Half life in C57Bl6 mouse; format: ADME; conditions: in vivo

T2 sequence (Q08499 whole entry, the tested form may be a part): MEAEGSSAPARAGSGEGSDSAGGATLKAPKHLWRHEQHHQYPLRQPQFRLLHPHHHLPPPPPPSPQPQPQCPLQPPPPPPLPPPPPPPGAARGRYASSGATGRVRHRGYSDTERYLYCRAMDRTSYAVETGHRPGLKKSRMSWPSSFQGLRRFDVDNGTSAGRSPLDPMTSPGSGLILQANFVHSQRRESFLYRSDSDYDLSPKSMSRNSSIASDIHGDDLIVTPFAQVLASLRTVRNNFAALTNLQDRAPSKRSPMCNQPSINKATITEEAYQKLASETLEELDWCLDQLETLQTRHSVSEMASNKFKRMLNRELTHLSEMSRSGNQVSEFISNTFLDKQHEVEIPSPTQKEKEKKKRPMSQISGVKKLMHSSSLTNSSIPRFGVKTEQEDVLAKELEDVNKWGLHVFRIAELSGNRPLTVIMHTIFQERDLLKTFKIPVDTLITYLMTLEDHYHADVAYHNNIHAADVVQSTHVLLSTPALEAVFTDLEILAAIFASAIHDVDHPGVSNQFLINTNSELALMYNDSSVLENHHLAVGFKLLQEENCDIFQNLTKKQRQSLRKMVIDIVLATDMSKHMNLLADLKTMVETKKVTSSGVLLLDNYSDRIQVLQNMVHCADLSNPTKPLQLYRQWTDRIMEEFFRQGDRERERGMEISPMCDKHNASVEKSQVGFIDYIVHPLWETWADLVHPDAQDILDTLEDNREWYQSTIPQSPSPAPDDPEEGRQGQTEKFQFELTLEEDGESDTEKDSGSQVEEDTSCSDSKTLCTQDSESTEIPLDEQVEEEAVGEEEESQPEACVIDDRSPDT
T1 sequence (Q07343 whole entry, the tested form may be a part): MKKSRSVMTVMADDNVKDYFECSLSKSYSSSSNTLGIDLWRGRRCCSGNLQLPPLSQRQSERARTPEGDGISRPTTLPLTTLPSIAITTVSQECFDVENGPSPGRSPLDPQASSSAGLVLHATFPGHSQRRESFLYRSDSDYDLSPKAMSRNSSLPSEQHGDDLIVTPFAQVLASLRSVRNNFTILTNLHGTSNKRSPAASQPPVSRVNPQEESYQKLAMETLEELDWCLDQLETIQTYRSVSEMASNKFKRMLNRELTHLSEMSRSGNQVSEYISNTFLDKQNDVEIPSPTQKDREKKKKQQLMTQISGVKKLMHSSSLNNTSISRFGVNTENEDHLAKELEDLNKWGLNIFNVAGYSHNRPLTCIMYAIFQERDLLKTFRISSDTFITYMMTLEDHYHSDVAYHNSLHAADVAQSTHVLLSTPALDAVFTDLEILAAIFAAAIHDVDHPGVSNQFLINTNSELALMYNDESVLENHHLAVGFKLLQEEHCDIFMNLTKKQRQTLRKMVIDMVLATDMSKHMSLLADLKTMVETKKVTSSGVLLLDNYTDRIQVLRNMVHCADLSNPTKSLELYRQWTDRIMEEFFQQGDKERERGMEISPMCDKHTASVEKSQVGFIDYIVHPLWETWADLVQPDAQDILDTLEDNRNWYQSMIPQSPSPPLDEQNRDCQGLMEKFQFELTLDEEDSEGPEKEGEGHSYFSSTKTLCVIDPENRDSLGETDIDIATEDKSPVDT
T3 sequence (P27815 whole entry, the tested form may be a part): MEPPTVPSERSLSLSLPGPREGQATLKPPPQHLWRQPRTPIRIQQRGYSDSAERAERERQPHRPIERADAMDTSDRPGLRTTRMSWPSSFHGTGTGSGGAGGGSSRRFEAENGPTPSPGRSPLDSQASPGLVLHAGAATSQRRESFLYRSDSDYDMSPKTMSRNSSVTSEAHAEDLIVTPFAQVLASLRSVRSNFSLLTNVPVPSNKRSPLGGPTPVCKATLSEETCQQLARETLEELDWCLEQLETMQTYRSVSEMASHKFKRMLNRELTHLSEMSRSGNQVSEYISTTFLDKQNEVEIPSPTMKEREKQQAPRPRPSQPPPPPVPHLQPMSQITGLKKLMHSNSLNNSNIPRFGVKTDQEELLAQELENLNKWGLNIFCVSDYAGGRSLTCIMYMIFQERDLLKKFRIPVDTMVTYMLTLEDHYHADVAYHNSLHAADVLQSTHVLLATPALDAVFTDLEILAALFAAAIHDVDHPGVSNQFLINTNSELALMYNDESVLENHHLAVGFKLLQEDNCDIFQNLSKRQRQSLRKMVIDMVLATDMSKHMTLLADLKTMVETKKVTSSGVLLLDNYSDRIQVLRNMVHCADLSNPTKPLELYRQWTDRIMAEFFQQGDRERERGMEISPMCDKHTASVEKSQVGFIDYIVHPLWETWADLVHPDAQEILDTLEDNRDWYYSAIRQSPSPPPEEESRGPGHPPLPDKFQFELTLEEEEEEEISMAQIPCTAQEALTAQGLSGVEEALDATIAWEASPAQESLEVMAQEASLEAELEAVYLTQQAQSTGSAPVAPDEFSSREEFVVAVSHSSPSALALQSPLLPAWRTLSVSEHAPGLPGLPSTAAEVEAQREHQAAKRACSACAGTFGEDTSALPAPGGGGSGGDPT
Chain of Dual specificity calcium/calmodulin-dependent 3',5'-cyclic nucleotide phosphodiesterase 1C (Q14123 whole entry, the tested form may be a part): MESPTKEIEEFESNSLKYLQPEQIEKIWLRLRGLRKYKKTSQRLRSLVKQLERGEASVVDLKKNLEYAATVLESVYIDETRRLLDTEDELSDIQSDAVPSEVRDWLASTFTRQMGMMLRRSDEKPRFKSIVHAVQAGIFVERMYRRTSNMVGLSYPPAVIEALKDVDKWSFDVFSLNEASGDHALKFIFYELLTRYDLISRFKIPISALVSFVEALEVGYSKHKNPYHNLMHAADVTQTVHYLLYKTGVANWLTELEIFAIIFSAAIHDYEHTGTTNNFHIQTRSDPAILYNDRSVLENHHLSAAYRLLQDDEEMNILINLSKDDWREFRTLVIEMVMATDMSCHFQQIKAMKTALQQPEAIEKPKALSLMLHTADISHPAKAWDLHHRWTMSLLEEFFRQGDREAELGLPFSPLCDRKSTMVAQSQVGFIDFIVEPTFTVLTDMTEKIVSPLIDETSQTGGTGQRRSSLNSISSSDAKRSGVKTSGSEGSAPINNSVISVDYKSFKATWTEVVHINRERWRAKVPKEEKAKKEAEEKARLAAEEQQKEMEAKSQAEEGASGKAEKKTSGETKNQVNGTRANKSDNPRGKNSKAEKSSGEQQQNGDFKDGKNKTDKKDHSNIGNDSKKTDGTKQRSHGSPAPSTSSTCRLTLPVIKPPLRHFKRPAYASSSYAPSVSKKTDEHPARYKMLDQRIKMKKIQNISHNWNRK
Chain of Cytochrome P450 2C19 (P33261 whole entry): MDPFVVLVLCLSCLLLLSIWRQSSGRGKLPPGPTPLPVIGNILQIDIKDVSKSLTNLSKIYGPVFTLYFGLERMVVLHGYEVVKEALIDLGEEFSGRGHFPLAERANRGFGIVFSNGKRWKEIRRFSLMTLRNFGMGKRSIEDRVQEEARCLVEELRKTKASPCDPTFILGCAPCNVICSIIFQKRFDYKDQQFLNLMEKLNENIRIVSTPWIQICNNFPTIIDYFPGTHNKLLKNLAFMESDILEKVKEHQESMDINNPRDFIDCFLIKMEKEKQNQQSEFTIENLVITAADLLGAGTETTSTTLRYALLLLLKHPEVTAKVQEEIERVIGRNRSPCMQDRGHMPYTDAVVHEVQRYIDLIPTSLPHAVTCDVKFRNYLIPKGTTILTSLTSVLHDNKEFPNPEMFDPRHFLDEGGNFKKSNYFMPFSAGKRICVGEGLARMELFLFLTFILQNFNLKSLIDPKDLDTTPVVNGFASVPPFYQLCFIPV
Chain of cGMP-inhibited 3',5'-cyclic phosphodiesterase 3A (Q14432 whole entry, the tested form may be a part): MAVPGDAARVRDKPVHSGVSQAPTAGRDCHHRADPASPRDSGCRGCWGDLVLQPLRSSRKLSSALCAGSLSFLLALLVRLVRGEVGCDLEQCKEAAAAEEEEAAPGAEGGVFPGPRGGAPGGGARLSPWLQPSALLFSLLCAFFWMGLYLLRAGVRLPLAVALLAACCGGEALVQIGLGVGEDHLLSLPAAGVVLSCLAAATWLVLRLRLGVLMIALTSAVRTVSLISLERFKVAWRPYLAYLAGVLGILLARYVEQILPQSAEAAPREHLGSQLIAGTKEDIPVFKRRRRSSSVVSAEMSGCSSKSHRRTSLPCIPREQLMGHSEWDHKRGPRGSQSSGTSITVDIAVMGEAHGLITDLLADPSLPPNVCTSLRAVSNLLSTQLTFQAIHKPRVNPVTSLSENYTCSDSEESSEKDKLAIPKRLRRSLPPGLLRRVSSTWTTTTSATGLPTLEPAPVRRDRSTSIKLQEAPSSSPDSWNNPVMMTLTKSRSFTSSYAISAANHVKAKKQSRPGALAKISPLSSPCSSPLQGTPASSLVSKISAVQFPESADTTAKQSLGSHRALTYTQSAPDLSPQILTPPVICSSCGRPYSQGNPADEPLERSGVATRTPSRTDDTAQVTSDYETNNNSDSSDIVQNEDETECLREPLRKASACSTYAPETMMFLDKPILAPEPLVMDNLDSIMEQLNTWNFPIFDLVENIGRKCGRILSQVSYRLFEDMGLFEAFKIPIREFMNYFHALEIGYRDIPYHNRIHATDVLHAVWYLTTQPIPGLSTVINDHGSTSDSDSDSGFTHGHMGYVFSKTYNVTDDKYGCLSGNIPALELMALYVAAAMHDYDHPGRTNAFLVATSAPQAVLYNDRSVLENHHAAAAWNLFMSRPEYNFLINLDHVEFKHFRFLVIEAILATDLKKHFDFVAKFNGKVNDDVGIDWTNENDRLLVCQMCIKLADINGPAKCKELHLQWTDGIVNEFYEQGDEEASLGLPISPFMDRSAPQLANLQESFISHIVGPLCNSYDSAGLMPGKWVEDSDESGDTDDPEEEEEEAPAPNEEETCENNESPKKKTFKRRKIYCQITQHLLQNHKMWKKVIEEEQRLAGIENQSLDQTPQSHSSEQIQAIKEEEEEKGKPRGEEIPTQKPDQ

With O=C(O)Cc1ccc(Cc2cc(-c3cccc(Cl)c3)nc(C(F)(F)F)c2)cc1 [ZATOLMILAST] as the compound, how does the permeability [1] read?
Its permeability is 53 ×10⁻⁶ cm/s.

What about the “inhibition (INH)” value [2] of the same compound?
Its value is “Not Active”.

What about the “inhibition (INH)” value [3] of the same compound?
The value was “Not Active”.

What about the fraction unbound [4] of the same compound?
Its fraction unbound is 0.002 to 0.005.

And the “inhibition (INH)” value [5]?
Its value is “Not Active”.

What about the Imax [6] of the same compound?
Its Imax is 90.2%.

What about the Cmax [7] of the same compound?
The Cmax was 11475 ng/mL.

And the fraction unbound [8]?
Its fraction unbound is 0.002 to 0.005.

What about the “inhibition (INH)” value [9] of the same compound?
Its value is “Not Active”.

What about the “inhibition (INH)” value [10] of the same compound?
Its value is “Not Active”.

What about the fraction unbound [11] of the same compound?
Its fraction unbound is 0.002 to 0.005.

And the IC50 (Cytochrome P450 2C9)?
The IC50 was > 51 µM.

What about the Activity [12] of the same compound?
Its Activity is “Non-Toxic”.

What about the Activity (Cynomolgus monkey) of the same compound?
The Activity was “Non-Toxic”.

And the fraction unbound [13]?
Its fraction unbound is 0.002 to 0.005.

And the bioavailability [14]?
The bioavailability was 80 to 100%.

And the “inhibition (INH)” value [15]?
Its value is “Not Active”.

And the Activity [16]?
Its Activity is “Non-Toxic”.

What about the “inhibition (INH)” value [17] of the same compound?
Its value is “Not Active”.

What about the bioavailability [18] of the same compound?
Its bioavailability is 80 to 100%.

And the “inhibition (INH)” value [19]?
Its value is “Not Active”.

And the Cmax [20]?
Its Cmax is 153 ng/mL.

What about the Activity [21] of the same compound?
The Activity was “Non-Toxic”.

What about the “inhibition (INH)” value [22] of the same compound?
The value was “Not Active”.

And the remaining at 0.5 h, 1 µM [23]?
The remaining at 0.5 h, 1 µM was 88 to 100%.

And the inhibition [24]?
The inhibition was “inactive”.

What about the Imax [25] of the same compound?
The Imax was 89%.

What about the inhibition [26] of the same compound?
The inhibition was “Active”.

What about the “inhibition (INH)” value [27] of the same compound?
Its value is “Not Active”.

What about the IC50 (Cytochrome P450 3A4) of the same compound?
The IC50 was 15 µM.

What about the Activity [28] of the same compound?
The Activity was “Non-Toxic”.

What about the IC50 (Cytochrome P450 2D6) of the same compound?
The IC50 was > 100 µM.

And the Activity [29]?
Its Activity is “Toxic”.

And the IC50 (Cytochrome P450 2C19)?
Its IC50 is 43 µM.

What about the “inhibition (INH)” value [30] of the same compound?
The value was “Not Active”.

And the Activity (Mustela putorius furo)?
Its Activity is “Non-Toxic”.

What about the Kinetic_solubility [31] of the same compound?
The Kinetic_solubility was 95 µM.

And the Activity [32]?
Its Activity is “Toxic”.

And the Activity [33]?
The Activity was “Non-Toxic”.

What about the “inhibition (INH)” value [34] of the same compound?
The value was “Not Active”.

And the half-life [35]?
Its half-life is 10 to 12 h.
